The source made the active and inactive calls. The rule behind the calls is not given here.

Series [1] is described as follows: Inhibition of FAK/AKT/ROCK signaling pathway in human A549 cells assessed as decrease in OPN-induced AKT phosphorylation at 5 to 10 uM after 15 mins by Western blot analysis. It is filed as cell-based. For orientation: Immunoblotting shows a protein as a band on a membrane.
The nature of series [2]: Inhibition of FAK/AKT/ROCK signaling pathway in human A549 cells assessed as decrease in OPN-induced phosphorylation of cofilin at 5 to 10 uM after 24 hrs by Western blot analysis. It is filed as cell-based. The gist of the method: (§1)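 A549 cells were given 1 nM OPN for 24 h with or without compound. 25–30 μg total protein per lane was probed with primary antibodies overnight at 4 °C, then secondary antibodies for 2 h at room temperature. Detection was by enhanced chemiluminescence, with densitometric band quantification. Mean ± SD of two independent experiments; Student's t test.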

Series [3] deals with A549. Description: Anti-invasive activity in human A549 cells assessed as inhibition of OPN-induced cell invasion to matrigel coated invasion chamber at 10 uM preincubated for 30 mins followed by OPN stimulation measured after 24 hrs by boyden chamber assay. It is filed as functional. The gist of the method:
(§2)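 Boyden chamber with a Matrigel-coated filter. Cells were pretreated with compound for 30 min and loaded into the upper wells, with 1 nM OPN in the lower wells. After 24 h at 37 °C, cells were stained, random fields were photographed at 200×, and cells on the lower surface were counted. Mean ± SD of two independent experiments; Student's t test.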

Series [4] has as its target Focal adhesion kinase 1 (Homo sapiens) (UniProt Q05397). Description: Inhibition of FAK signaling pathway in human A549 cells assessed as decrease in OPN-induced FAK phosphorylation at 5 to 10 uM after 15 mins by Western blot analysis. It is filed as cell-based.
In series [5] the test system is A549. Nature of the series: Effect on total cofilin protein level in OPN-stimulated human A549 cells at 5 to 10 uM after 24 hrs by Western blot analysis. It is filed as ADME, cell-based. The note with it: a549, 24 h. The gist of the method: as §1
The test system of series [6] is A549. Nature of the series: Anti-invasive activity in human A549 cells assessed as inhibition of OPN-induced cell invasion to matrigel coated invasion chamber at 5 uM preincubated for 30 mins followed by OPN stimulation measured after 24 hrs by boyden chamber assay. It is filed as functional. In outline:
as §2

The nature of series [7]: Inhibition of FAK/AKT/ROCK signaling pathway in human A549 cells assessed as decrease in OPN-induced lamellipodia formation at 10 uM after 24 hrs by rhodamine phalloidin/DAPI staining based immunofluorescence assay. It is filed as cell-based. The gist of the method:
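5 × 10^4 cells/well were seeded on chamber slides and treated with 1 nM OPN for 24 h with or without 10 μM compound. Cells were fixed in 4% formaldehyde/PBS pH 7.4 for 10 min and permeabilized in 0.5% Triton X-100 for 5 min. They were stained with 100 nM rhodamine phalloidin for 30 min at room temperature in the dark, counterstained with DAPI, and imaged by confocal microscopy at 600×.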

Series [8] concerns A549. Description: Effect on total AKT protein level in OPN-stimulated human A549 cells at 5 to 10 uM after 24 hrs by Western blot analysis. It is filed as ADME, cell-based. The note with it: a549, 24 h. In outline: as §1
Series [9] deals with A549. Nature of the series: Effect on total LIMK1/2 protein level in OPN-stimulated human A549 cells at 5 to 10 uM after 24 hrs by Western blot analysis. It is filed as ADME, cell-based. The note with it: a549, 24 h. The gist of the method:
as §1

Series [10] concerns A549. Description: Cytotoxicity against human A549 cells assessed as reduction in cell viability at 10 uM after 24 hrs by MTT assay. It is filed as cell-based. The note with it: a549, 24 h. In outline:
(§3)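 A549 cells were exposed to compound in serum-free medium for 24 h, and viability was read by MTT assay. Mean ± SD of three independent experiments; Student's t test versus untreated control.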
For orientation: Tetrazolium dyes change colour on reduction, which living cells bring about.

Series [11] deals with A549. Description: Effect on total ROCK1 protein level in OPN-stimulated human A549 cells at 5 to 10 uM after 24 hrs by Western blot analysis. It is filed as ADME, cell-based. The note with it: a549, 24 h. The gist of the method: as §1
In series [12] the test system is A549. Description: Cytotoxicity against human A549 cells assessed as reduction in cell viability at 20 uM after 24 hrs by MTT assay. It is filed as cell-based. The note with it: a549, 24 h. In outline:
as §3

Series [13] is described as follows: Inhibition of FAK/AKT/ROCK signaling pathway in human A549 cells assessed as decrease in OPN-induced ROCK1 expression at 5 to 10 uM after 24 hrs by Western blot analysis. It is filed as cell-based. The gist of the method: as §1
Series [14] in a line: Inhibition of FAK/AKT/ROCK signaling pathway in human A549 cells assessed as decrease in OPN-induced phosphorylation of LIMK1/2 at 5 to 10 uM after 24 hrs by Western blot analysis. It is filed as cell-based. In outline:
as §1

For series [15], the system named is A549. Nature of the series: Effect on total FAK protein level in OPN-stimulated human A549 cells at 5 to 10 uM after 24 hrs by Western blot analysis. It is filed as ADME, cell-based. The note with it: a549, 24 h. The gist of the method:
as §1

Chain of Focal adhesion kinase 1 (Homo sapiens) (Q05397 2-1052 limits assumed): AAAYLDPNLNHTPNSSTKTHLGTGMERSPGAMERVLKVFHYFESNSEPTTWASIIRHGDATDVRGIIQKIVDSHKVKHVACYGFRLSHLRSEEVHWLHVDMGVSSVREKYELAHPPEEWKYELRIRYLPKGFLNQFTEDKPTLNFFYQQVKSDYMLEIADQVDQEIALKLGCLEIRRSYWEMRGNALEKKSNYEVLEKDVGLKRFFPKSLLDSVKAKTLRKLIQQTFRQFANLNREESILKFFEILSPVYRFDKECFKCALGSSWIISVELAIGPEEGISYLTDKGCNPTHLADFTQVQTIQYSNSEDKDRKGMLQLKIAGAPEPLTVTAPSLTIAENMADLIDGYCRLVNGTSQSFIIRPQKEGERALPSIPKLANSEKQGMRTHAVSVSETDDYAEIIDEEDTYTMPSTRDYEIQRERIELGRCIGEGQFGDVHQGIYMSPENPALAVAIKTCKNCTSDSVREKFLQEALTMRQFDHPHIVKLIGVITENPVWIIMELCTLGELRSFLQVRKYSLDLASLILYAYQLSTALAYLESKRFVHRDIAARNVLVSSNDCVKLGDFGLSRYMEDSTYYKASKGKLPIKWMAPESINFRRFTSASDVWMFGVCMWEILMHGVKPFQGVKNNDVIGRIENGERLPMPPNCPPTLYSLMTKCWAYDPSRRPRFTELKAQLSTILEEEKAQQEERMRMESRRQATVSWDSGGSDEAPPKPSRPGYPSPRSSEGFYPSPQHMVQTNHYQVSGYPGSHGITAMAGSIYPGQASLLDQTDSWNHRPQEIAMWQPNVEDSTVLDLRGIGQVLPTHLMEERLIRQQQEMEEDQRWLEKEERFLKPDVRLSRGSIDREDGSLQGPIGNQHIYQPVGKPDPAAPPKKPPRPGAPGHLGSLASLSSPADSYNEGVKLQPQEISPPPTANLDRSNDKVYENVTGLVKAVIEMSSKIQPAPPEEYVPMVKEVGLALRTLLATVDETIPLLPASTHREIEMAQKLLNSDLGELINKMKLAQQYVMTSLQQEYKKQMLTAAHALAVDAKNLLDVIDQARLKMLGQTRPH

The inhibition is the change of the read-out against control, counted positive when it falls. Turning to `C/C1=C\CC(C)(C)/C=C/C(=O)/C(C)=C/CC1` [ZERUMBONE], the inhibition entry in series [1], in series [4] and in series [7] was “Active” throughout. Further, the inhibition entry in series [2], in [13] and in series [14] was “Dose-dependent effect” in each case. Besides, the inhibition at 10 µM in series [3] worked out at 69%. Further, the Activity result is reported as “Non-toxic” in series [5]; “Non-toxic” in series [8]; “Non-toxic” in [9]; “Non-toxic” in [10]; “Non-toxic” in series [11]; “Toxic” in [12]. Besides, the Activity entry in series [15] is on record as “Non-toxic”. Moreover, the inhibition at 5 µM in series [6] worked out at 48%.
